According to PMC5723703 (Pharmacology Research & Perspectives, 2017):
Values joined by “and” are separate entries in the source; they are usually repeats but may differ in a detail not shown here. Equal values may be shown once. Read-outs that look alike come from different tables or passages of the source.

What was measured:
human S1P3 receptor = human S1P3 receptor (Homo sapiens, UniProt Q99500); format: biochemical
human S1P4 receptor = target: T1, human S1P4 receptor (Homo sapiens, UniProt O95977); format: biochemical
T1 sequence (O95977 1-384): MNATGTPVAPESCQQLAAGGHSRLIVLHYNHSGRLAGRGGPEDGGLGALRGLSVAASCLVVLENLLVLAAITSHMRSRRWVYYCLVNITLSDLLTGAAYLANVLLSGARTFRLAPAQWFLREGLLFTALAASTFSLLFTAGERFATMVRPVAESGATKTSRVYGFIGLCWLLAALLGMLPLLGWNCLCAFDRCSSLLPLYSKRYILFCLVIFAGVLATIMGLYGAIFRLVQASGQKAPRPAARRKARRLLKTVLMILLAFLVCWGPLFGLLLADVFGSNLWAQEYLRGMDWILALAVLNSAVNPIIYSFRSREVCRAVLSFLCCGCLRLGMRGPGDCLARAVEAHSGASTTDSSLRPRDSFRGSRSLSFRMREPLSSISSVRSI
Outline: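 Membranes from CHO cells expressing recombinant human S1P4 were used for (35S)-GTPγS binding as a measure of G protein activation. EC50 was fitted with the compound's own maximal response as the top and the no-effect level of the lowest concentration as the bottom.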

S1P1 receptor [1] = target: T2, S1P1 receptor (Homo sapiens, UniProt P21453); experiment: Ca2+ mobilization assay; format: cell-based
T2 sequence (P21453 whole entry): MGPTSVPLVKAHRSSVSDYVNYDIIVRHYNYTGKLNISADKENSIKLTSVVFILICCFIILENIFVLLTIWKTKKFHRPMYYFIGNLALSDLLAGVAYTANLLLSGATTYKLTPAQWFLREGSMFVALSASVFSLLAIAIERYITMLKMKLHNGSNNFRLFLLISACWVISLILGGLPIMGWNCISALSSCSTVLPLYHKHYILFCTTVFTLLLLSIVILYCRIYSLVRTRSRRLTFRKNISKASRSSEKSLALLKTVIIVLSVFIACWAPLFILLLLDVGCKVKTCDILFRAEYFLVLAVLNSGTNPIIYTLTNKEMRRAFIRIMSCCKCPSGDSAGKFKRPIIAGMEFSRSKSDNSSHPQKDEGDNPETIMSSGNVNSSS

rat trachea = experiment: Isometric force development, isolated rat tracheal rings
[2] = system: spontaneous hypertensive rats; experiment: Blood pressure and heart rate by telemetry in conscious SHR; format: in vivo, rat
Wistar rats [3] = experiment: In vivo lung function; parameters: species or system rat; conditions: n = 10
Outline: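 Male Wistar rats (200-250 g), acclimatised at least 7 days, were unrestrained, conscious and breathing spontaneously in whole-body plethysmograph chambers (calibrated with a 5 mL air injection), one rat per chamber. Baseline was recorded for 120 min. Single oral dosing used 0.25% methylcellulose/0.05% Tween 80 vehicle, followed by recording for 6 h.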

S1P2 receptor [4] = target: T3, S1P2 receptor (Homo sapiens, UniProt O95136); format: biochemical
T3 sequence (O95136 whole entry): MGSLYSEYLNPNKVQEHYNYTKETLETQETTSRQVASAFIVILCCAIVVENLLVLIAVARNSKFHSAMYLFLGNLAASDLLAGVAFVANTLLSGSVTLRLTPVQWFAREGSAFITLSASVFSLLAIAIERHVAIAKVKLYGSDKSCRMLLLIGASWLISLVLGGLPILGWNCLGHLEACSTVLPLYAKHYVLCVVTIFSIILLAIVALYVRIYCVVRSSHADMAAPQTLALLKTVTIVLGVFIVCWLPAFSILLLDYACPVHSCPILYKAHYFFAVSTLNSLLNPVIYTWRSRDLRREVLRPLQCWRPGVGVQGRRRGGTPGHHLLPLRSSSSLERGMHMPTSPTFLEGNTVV

human S1P5 receptor = human S1P5 receptor (Homo sapiens, UniProt Q9H228); format: biochemical
Chain of human S1P5 receptor (Q9H228 whole entry): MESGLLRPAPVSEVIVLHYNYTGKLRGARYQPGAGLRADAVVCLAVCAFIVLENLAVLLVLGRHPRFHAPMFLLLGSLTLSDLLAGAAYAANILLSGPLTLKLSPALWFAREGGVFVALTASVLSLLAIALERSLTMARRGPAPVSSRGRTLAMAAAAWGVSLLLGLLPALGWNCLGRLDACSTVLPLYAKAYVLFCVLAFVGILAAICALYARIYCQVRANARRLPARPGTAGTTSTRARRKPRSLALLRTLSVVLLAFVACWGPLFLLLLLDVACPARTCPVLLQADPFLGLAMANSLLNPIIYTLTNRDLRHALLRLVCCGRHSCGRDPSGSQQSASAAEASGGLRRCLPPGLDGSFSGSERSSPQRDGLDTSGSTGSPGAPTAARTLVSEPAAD

rat mesenteric arteries = experiment: Isometric force development, isolated rat mesenteric arteries
Outline: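 After CO₂ euthanasia, two mesenteric artery rings (1.5 mm, 2nd and 3rd branch) were mounted on 20 μm wires in a wire myograph with modified Krebs-Henseleit buffer. Viability was checked with KCl 60 mmol/L. Endothelium was confirmed by acetylcholine (10^-5 mol/L) relaxation of rings precontracted with U46619 (10^-6 mol/L).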

human bronchi = experiment: Isometric force development, isolated human bronchial rings
S1P1 receptor [5] = target: T2, S1P1 receptor; format: biochemical
S1P1 receptor [6] = target: T2, S1P1 receptor; format: biochemical; remark: listed apart in the source
S1P1 receptor [7] = target: T2, S1P1 receptor; experiment: Ca2+ signaling in CHO cells expressing recombinant human S1P1 receptor; format: cell-based
Wistar rats [8] = experiment: Blood lymphocyte count in rats after oral administration; format: in vivo, rat
[9] = Compound concentrations in rat plasma; format: in vivo; conditions: for plasma concentration at time of maximal lymphocyte count reduction (6 hours): rats
C57BL/6 mice [10] = experiment: Lymphocyte count and plasma concentration in mice; format: in vivo, mouse; conditions: three repeated doses of 6 mg·kg^‐1·day^‐1, day 0 vs day 2 (data not shown)
C57BL/6 mice [11] = experiment: Mouse MOG33-55 EAE model with spinal cord histopathology; format: in vivo
Outline: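 EAE was induced in 6-week-old female C57BL/6JOlaHsd mice with 150 μg MOG33-55 in CFA, s.c. into both flanks under isoflurane, plus a pertussis toxin boost. Dosing was 6 mg·kg^‐1·day^‐1 or vehicle (0.25% methylcellulose, 0.05% Tween 80) from day 0 or day 14, with daily scoring 0–5. Spinal cords were taken after saline perfusion, formalin-fixed, and 4 μm sections stained with HE and cresyl violet/Luxol fast blue; naïve mice served as controls.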

S1P2 receptor [12] = target: T3, S1P2 receptor; experiment: Impedance-based analysis of S1P2 receptor signaling in CHO-hS1P2 cells; format: cell-based; conditions: 0.05-5000 nM
[13] = EC50 hS1P4, (35S)-GTPγS, CHO membranes, geometric mean, n = 2‐4
[14] = percentage of maximal response induced by 1 or 10 μmol·L^‐1 S1P

Chain of human S1P3 receptor (Q99500 whole entry): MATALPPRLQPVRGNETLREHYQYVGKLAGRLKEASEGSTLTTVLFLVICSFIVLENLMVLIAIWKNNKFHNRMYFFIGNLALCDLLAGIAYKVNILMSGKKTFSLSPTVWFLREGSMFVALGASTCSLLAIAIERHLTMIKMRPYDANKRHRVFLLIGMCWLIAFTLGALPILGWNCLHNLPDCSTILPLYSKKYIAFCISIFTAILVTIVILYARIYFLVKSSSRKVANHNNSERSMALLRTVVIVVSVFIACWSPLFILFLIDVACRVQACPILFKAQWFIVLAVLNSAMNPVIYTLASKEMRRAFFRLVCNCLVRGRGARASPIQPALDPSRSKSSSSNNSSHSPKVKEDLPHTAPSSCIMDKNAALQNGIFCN

## CCCCCCCCCCCCC/C=C/[C@@H](O)[C@@H](N)COP(=O)(O)O [S1P, Sphingosine‐1‐phosphate, reference compound]
Human S1P3 receptor
  EC50: 0.1 nM
Human S1P4 receptor; [13]
  EC50: 60 nM
S1P1 receptor [1]
  EC50: 34 nM
Rat trachea; 1 μmol·L^‐1, in presence of Ca^2+ (2.5 mmol·L^‐1), n = 3
  constriction of lower rat trachea: induced lower rat trachea constriction

## CCCCCCCCc1ccc(CCC(N)(CO)CO)cc1 [FTY720, reference compound]
[2]; 3 mg·kg^‐1 single oral dose
  decrease of heart rate (HR): 26 ± 8 bpm
[2]; 3 mg·kg^‐1 single oral dose, 48 hours observation period
  increase of mean arterial blood pressure (MAP): 12 ± 2 mmHg
Wistar rats [3]; 3 or 10 mg·kg^‐1 p.o. single dose
  Penh (index of bronchoconstriction) vs vehicle: significant dose‐dependent increases

## CCCCCCCCc1ccc(CCC(N)(CO)COP(=O)(O)O)cc1 (stereo not drawn) [pFTY720, reference compound]
S1P2 receptor [4]; [14]
  E max (%) hS1P2: 11%
Human S1P4 receptor; [14]
  E max (%) hS1P4: 109%
Human S1P4 receptor; read-out: EC50 hS1P4, (35S)-GTPγS, CHO membranes, geometric mean, n = 2‐4
  EC50: 64 nM
Human S1P5 receptor; [14]
  E max (%) hS1P5: 43%
Rat mesenteric arteries; 1, 10 or 100 nmol·L^‐1, n = 4
  contraction of rat mesenteric arteries: concentration‐dependent contraction
Rat trachea; 10, 100 or 1000 nmol·L^‐1, n = 4
  contraction of upper and lower rat trachea: concentration‐dependent contractile response
Human bronchi; % of reference contraction to KCl (50 mmol·L^‐1), mean ± SEM, n = 4
  E max contraction of human bronchi: 86.5 ± 20.2%
Human bronchi; mean ± SEM, n = 4
  pEC50 contraction of human bronchi: 6.4 ± 0.5

## CCc1cc(-c2noc(-c3cc(OC)nc(C4CCCC4)c3)n2)cc(C)c1OC[C@@H](O)CO [Cenerimod, (S)‐3‐(4‐(5‐(2‐cyclopentyl‐6‐methoxypyridin‐4‐yl)‐1,2,4‐oxadiazol‐3‐yl)‐2‐ethyl‐6‐methylphenoxy)propane‐1,2‐diol]
S1P1 receptor [5]; (35S)-GTPγS EC50 ratio
  fold higher potency on the S1P1 receptor compared to the natural ligand S1P: 16 fold
S1P1 receptor [5]; read-out: E max (%) hS1P1
  Emax: 126%
S1P2 receptor [4]
  EC50: > 10000 nM
S1P2 receptor [4]; up to the highest tested concentration (10 μmol·L^‐1)
  agonist activity on the S1P2 receptor: no detectable agonist activity
Human S1P3 receptor
  EC50: 228 nM
Human S1P3 receptor; (35S)-GTPγS EC50 ratio
  fold less active at the S1P3 receptor than S1P: at least 2000 fold
  fold less active at the S1P3 receptor than pFTY720: 400 fold
Human S1P3 receptor; read-out: E max (%) hS1P3
  Emax: 81%
Human S1P4 receptor; EC50 S1P4 receptor, (35S)-GTPγS, human recombinant receptor
  EC50: 2100 nM
Human S1P4 receptor; [13]
  EC50: 2130 nM
Human S1P4 receptor; read-out: E max (%) hS1P4
  Emax: 123%
Human S1P5 receptor
  EC50: 36 nM
Human S1P5 receptor; (35S)-GTPγS EC50 ratio
  fold less potent on the S1P5 receptor than pFTY720: 70 fold
  fold more potent on the S1P5 receptor than the natural ligand S1P: twofold
Human S1P5 receptor; read-out: E max (%) hS1P5
  Emax: 65%
S1P1 receptor [6]
  EC50: 2 nM
S1P1 receptor [1]
  EC50: 1040 nM
S1P1 receptor [1]; HUVEC
  fold less potent in Ca^2+ signaling than in (35S)‐GTPγS assays: approximately 500 fold
S1P1 receptor [7]
  EC50: 124 nM
Rat mesenteric arteries; 10 μmol·L^‐1, n = 4
  contraction of rat mesenteric arteries: did not contract
[2]; 30 mg·kg^‐1 single oral dose
  effect on heart rate (HR): no effect
[2]; 30 mg·kg^‐1 single oral dose, 48 hours observation period
  decrease of mean arterial blood pressure (MAP): 9 ± 3 mmHg
Rat trachea; highest tested concentration 10 μmol·L^‐1, n = 4
  contraction of upper and lower rat trachea: complete lack of response
Human bronchi; 10 μmol·L^‐1
  contraction of human bronchi: no contraction
Wistar rats [3]; 100 mg·kg^‐1 p.o., 4 hours evaluation period
  Penh (index of bronchoconstriction) vs vehicle: did not increase
Wistar rats [8]
  single oral dose at which plateau of lymphocyte reduction is reached: 1 mg·kg^‐1
Wistar rats [8]; 1 mg·kg^‐1 single oral dose
  time until lymphocyte count returned to predose levels: ≤ 48 h
Wistar rats [8]; 1 mg·kg^‐1 single oral dose, P < .001
  decrease of blood lymphocyte count: 63 ± 4%
Wistar rats [8]; 1 mg·kg^‐1 single oral dose, from 7900 ± 690 before dosing
  blood lymphocyte count after dosing: 2900 ± 370 lymphocytes/μL
Wistar rats [8]; 1 mg·kg^‐1·day^‐1 oral for 7 days (data not shown)
  time until lymphocyte count returned to physiological levels after the last dose: ≤ 2 days
Wistar rats [8]; 3 mg·kg^‐1 single oral dose
  reduction of blood lymphocyte count at 48 hours: more than 40%
Wistar rats [8]; 3 mg·kg^‐1·day^‐1 oral for 7 days (data not shown)
  time until lymphocyte count returned to physiological levels after the last dose: ≤ 4 days
Wistar rats [8]; 10 mg·kg^‐1 single oral dose
  reduction of peripheral blood lymphocyte count after 48 hours: 65 ± 3%
[9]; 4 hours after oral administration of 100 mg·kg^‐1, Wistar rats (Penh study)
  plasma concentration: 4.4 ± 0.6 μg·mL^‐1
[9]; Wistar, rat, plasma, po
  Tmax: 3 h
[9]; 1 mg·kg^‐1 single oral dose
  plasma concentration at time of maximal lymphocyte count reduction (6 hours): 41 ± 2 ng·mL^‐1
[9]; 10 mg·kg^‐1 single oral dose
  plasma concentration at time of maximal lymphocyte count reduction (6 hours): 869 ± 73 ng·mL^‐1
C57BL/6 mice [10]
  compound accumulation: absence of compound accumulation
C57BL/6 mice [11]; 6 mg·kg^‐1·day^‐1 from day 0 (preventive), n = 8
  mice completely protected from disease development: Five out of eight
C57BL/6 mice [11]; 6 mg·kg^‐1·day^‐1 from day 14 (therapeutic), n = 8
  clinical score reached (maximum reduction), all treated mice: 0.5
C57BL/6 mice [11]; preventive or therapeutic regimen, 6 mg·kg^‐1·day^‐1
  incidence and severity of spinal cord demyelination: equally reduced
C57BL/6 mice [11]; preventive treatment 6 mg·kg^‐1·day^‐1, three of eight mice
  maximal clinical score of the individual mice that developed disease: 2.5 and 3.0 and 0.5
C57BL/6 mice [11]; therapeutic treatment
  time to reach clinical score of 0.5 after treatment initiation, two mice: ≤ 11 days
S1P2 receptor [12]
  S1P2 receptor agonist activity in more sensitive (cellular) assays: no S1P2 receptor agonist activity

## CCCCCCCOc1ccc(CCC(N)(CO)COP(=O)(O)O)cc1C(F)(F)F (stereo not drawn) [p-amiselimod (pMT-1303)]
Rat trachea; lower rat trachea, 1 μmol·L^‐1 and 10 μmol·L^‐1
  rat trachea constriction: induced effective rat trachea constriction
